The subject of experiment [1] is Rattus norvegicus. The experiment in a line: Evaluated in vivo for logarithm effective dose (ED). Format: functional, organism-based.
The species named for experiment [2] is Rattus norvegicus. Description: Antidiuretic activity in rats and pA2 value is negative logarithm of effective dose (ED). As to conditions: Urine, read-out: pA2 (converted). In kind it is functional, organism-based. In short, it runs like this: (§1)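 Antidiuretic assay in rats under ethanol anaesthesia against the USP posterior pituitary reference standard. Standard given 20 min after antagonist, or 10 min for analogues lacking agonism. Each peptide given at a high and a low dose. ED is the dose (nmol/kg) that cuts the response to 2x units of agonist to the response to 1x unit given before antagonist. […] Means ± SE, n assays.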

The species entered for experiment [3] is Rattus norvegicus. The experiment in a line: Anti-oxytocic activity on isolated rat uterus in presence of 0.5 mM of Mg2+. pA2 value is negative logarithm of effective dose (ED). Format: functional. As to conditions: read-out: pA2 (converted). In short, it runs like this:
(§2)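 Isolated rat uterus, with USP posterior pituitary reference standard as agonist. Antagonism expressed as pA2.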

The species named for experiment [4] is Rattus norvegicus. Description: Anti-oxytocic activity on isolated rat uterus in absence of Mg2+. pA2 value is negative logarithm of effective dose (ED). The conditions noted are these: read-out: pA2 (converted). Format: functional. Summed up: as §2
Experiment [5] has as its system Rattus norvegicus. The experiment in a line: In vivo antidiuretic activity in rat measured as dose that reduced the response seen with 2x units of agonist to equal the response seen with 1x unit of agonist administered before antagonist. In kind it is functional, Urine. In short, it runs like this:
as §1

Experiment [6] can be described thus: Ratio of anti-vasopressor ED50 to antiantidiuretic ED50. Format: functional, Urine. Summed up: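 Ratio of antivasopressor ED to antiantidiuretic ED. Each ED is the dose (nmol/kg) that lowers the response to 2x units of agonist to that of 1x unit before antagonist. Measured in rats: vasopressor assay in phenoxybenzamine-treated, urethane-anaesthetised animals; antidiuretic assay under ethanol anaesthesia.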

The subject of experiment [7] is Rattus norvegicus. Description: In vivo anti-vasopressor activity in phenoxybenzamine-treated rats under urethane anesthesia is measured as effective dose. In kind it is functional. Summed up: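 Intravenous vasopressor assay in phenoxybenzamine-treated rats under urethane anaesthesia, agonist USP posterior pituitary reference standard. ED is the dose (nmol/kg) that reduces the response to 2x units of agonist to that of 1x unit given before antagonist. […] Means ± SE, number of assays given.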

Experiment [8] is filed under the species Rattus norvegicus. The experiment in a line: Anti-oxytocic activity in rat uterus and effective dose (ED) was reported. Format: functional. Summed up: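 Rat uterus in situ, with synthetic oxytocin as agonist. ED is the dose (nmol/kg) that lowers the response to 2x units of agonist to that of 1x unit given before antagonist.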

*1 amine or outer side, *2 acyl side, *3 side chain or, on linkers, in order; H or OH if unused. Where a SMILES comes first, the peptide text is derived from it. Bridges are numbered along the chain shown (N, C = ends). [ ]: non-standard residue; d: D form. X1 = O=C(CC1(S[*:2])CCCCC1)[*:1]; Orn = NCCC[C@H](N)C(=O)O

In the case of `CC[C@@H](C)[C@H]1NC(=O)CC2(CCCCC2)SSC[C@@H](C(=O)N2CCC[C@H]2C(=O)N[C@@H](CCCN=C(N)N)C(=O)NCC(N)=O)NC(=O)[C@H](CC(N)=O)NC(=O)[C@H](CCCN)NC(=O)[C@H](Cc2ccccc2)NC1=O` [listing 1 of 2 here], the in vivo pA2 effective dose (as concentration) in experiment [1] is 174 nM. In addition, the Kb in experiment [2] was 347 nM; in experiment [3], 195 nM; in experiment [4], 26.9 nM.
In the case of `CC[C@@H](C)[C@H]1NC(=O)CC2(CCCCC2)SSC[C@@H](C(=O)N2CCC[C@H]2C(=O)N[C@@H](CCCN=C(N)N)C(=O)NCC(N)=O)NC(=O)[C@H](CC(N)=O)NC(=O)[C@H](CCCN)NC(=O)[C@H](Cc2ccccc2)NC1=O` [listing 2 of 2 here], the ED in experiment [5] was 49 nmol/kg; in experiment [7], 11.9 nmol/kg. The Ratio in experiment [6] is 0.24.
With `NC(=O)CNC(=O)[C@H](CCCN=C(N)N)NC(=O)[C@@H]1CCCN1C(=O)[C@@H]1CSSC2(CCCCC2)CC(=O)N[C@H](Cc2ccccc2)C(=O)N[C@@H](Cc2ccccc2)C(=O)N[C@@H](CO)C(=O)N[C@@H](CC(N)=O)C(=O)N1`, the figures for the ED in experiment [5], in experiment [7] and in experiment [8] were 3.9 nmol/kg, 1.6 nmol/kg and 13 nmol/kg, respectively. For the same compound, the Ratio in experiment [6] was 0.41.
For `CC[C@@H](C)[C@H]1NC(=O)CC2(CCCCC2)SSC[C@@H](C(=O)N2CCC[C@H]2C(=O)N[C@@H](CCCN=C(N)N)C(=O)NCC(N)=O)NC(=O)[C@H](CC(N)=O)NC(=O)[C@H](C)NC(=O)[C@H](Cc2ccccc2)NC1=O` the same measures were 1.7 nmol/kg, 66 nmol/kg, 57 nmol/kg and 39.
In the case of `CCC[C@@H]1NC(=O)[C@H](Cc2ccccc2)NC(=O)[C@@H]([C@H](C)CC)NC(=O)CC2(CCCCC2)SSC[C@@H](C(=O)N2CCC[C@H]2C(=O)N[C@@H](CCCN=C(N)N)C(=O)NCC(N)=O)NC(=O)[C@H](CC(N)=O)NC1=O`, the ED in experiment [5] is 7 nmol/kg; in experiment [7], 8.2 nmol/kg; in experiment [8], 22 nmol/kg. Besides, the Ratio in experiment [6] was 1.2.
`CC[C@@H]1NC(=O)[C@H](Cc2ccccc2)NC(=O)[C@@H]([C@H](C)CC)NC(=O)CC2(CCCCC2)SSC[C@@H](C(=O)N2CCC[C@H]2C(=O)N[C@@H](CCCN=C(N)N)C(=O)NCC(N)=O)NC(=O)[C@H](CC(N)=O)NC1=O`: the results for the ED in experiment [5], in experiment [7] and in experiment [8] were 0.41 nmol/kg, 12 nmol/kg and 19 nmol/kg, respectively. For the same compound, the Ratio in experiment [6] is recorded as 29.
On to `CC[C@@H](C)[C@H]1NC(=O)CC2(CCCCC2)SSC[C@@H](C(=O)N2CCC[C@H]2C(=O)N[C@@H](CCCN=C(N)N)C(=O)NCC(N)=O)NC(=O)[C@H](CC(N)=O)NC(=O)[C@H](CC(N)=O)NC(=O)[C@H](Cc2ccccc2)NC1=O` [listing 1 of 2 here], for which the in vivo pA2 effective dose (as concentration) in experiment [1] is 55 nM. Besides, the Kb in experiment [2] is 309 nM; in experiment [3] it was 39.8 nM; in experiment [4], 11.7 nM.
In the case of `CC[C@@H](C)[C@H]1NC(=O)CC2(CCCCC2)SSC[C@@H](C(=O)N2CCC[C@H]2C(=O)N[C@@H](CCCN=C(N)N)C(=O)NCC(N)=O)NC(=O)[C@H](CC(N)=O)NC(=O)[C@H](CC(N)=O)NC(=O)[C@H](Cc2ccccc2)NC1=O` [listing 2 of 2 here], the values for the ED in experiment [5] and in experiment [7] were 25 nmol/kg and 3.9 nmol/kg, respectively. The Ratio in experiment [6] stood at 0.16.
Take `CC[C@@H](C)[C@H]1NC(=O)CC2(CCCCC2)SSC[C@@H](C(=O)N2CCC[C@H]2C(=O)N[C@@H](CCCN=C(N)N)C(=O)NCC(N)=O)NC(=O)[C@H](CC(N)=O)NC(=O)[C@H]([C@@H](C)O)NC(=O)[C@H](Cc2ccccc2)NC1=O`: the values for the ED in experiment [5], in experiment [7] and in experiment [8] were 0.88 nmol/kg, 10.5 nmol/kg and 9.5 nmol/kg, respectively. The Ratio in experiment [6] amounted to 12.
With `CC[C@@H](C)[C@H]1NC(=O)CC2(CCCCC2)SSC[C@@H](C(=O)N2CCC[C@H]2C(=O)N[C@@H](CCCN=C(N)N)C(=O)NCC(N)=O)NC(=O)[C@H](CC(N)=O)NC(=O)[C@H](C(C)C)NC(=O)[C@H](Cc2ccccc2)NC1=O`, the Ratio in experiment [6] is 12.
For `CC[C@@H](C)[C@H]1NC(=O)CC2(CCCCC2)SSC[C@@H](C(=O)N2CCC[C@H]2C(=O)N[C@@H](CCCN=C(N)N)C(=O)NCC(N)=O)NC(=O)[C@H](CC(N)=O)NC(=O)[C@H](Cc2ccccc2)NC(=O)[C@H](Cc2ccccc2)NC1=O`, the Kb in experiment [3] is 120 nM; in experiment [4], 74.1 nM.
With `CC[C@@H](C)[C@H]1NC(=O)CC2(CCCCC2)SSC[C@@H](C(=O)N2CCC[C@H]2C(=O)N[C@@H](CCCN=C(N)N)C(=O)NCC(N)=O)NC(=O)[C@H](CC(N)=O)NC(=O)[C@H](CC2CCCCC2)NC(=O)[C@H](Cc2ccccc2)NC1=O` [listing 1 of 2 here], in experiment [1], the in vivo pA2 effective dose (as concentration) was 275 nM. Moreover, the Kb was 229 nM in experiment [2], 81.3 nM in experiment [3] and 36.3 nM in experiment [4].
As for `CC[C@@H](C)[C@H]1NC(=O)CC2(CCCCC2)SSC[C@@H](C(=O)N2CCC[C@H]2C(=O)N[C@@H](CCCN=C(N)N)C(=O)NCC(N)=O)NC(=O)[C@H](CC(N)=O)NC(=O)[C@H](CC2CCCCC2)NC(=O)[C@H](Cc2ccccc2)NC1=O` [listing 2 of 2 here], the figures for the ED in experiment [5] and in experiment [7] were 15.6 nmol/kg and 19.1 nmol/kg, respectively. Also, the Ratio in experiment [6] came out at 1.2.
In the case of `CC[C@@H](C)[C@H]1NC(=O)CC2(CCCCC2)SSC[C@@H](C(=O)N2CCC[C@H]2C(=O)N[C@@H](CCCN=C(N)N)C(=O)NCC(N)=O)NC(=O)[C@H](CC(N)=O)NC(=O)[C@H](CO)NC(=O)[C@H](Cc2ccccc2)NC1=O` [listing 1 of 2 here], in experiment [1], the in vivo pA2 effective dose (as concentration) was 617 nM. Moreover, the Kb was 55 nM in experiment [2], 151 nM in experiment [3] and 52.5 nM in experiment [4].
Consider `CC[C@@H](C)[C@H]1NC(=O)CC2(CCCCC2)SSC[C@@H](C(=O)N2CCC[C@H]2C(=O)N[C@@H](CCCN=C(N)N)C(=O)NCC(N)=O)NC(=O)[C@H](CC(N)=O)NC(=O)[C@H](CO)NC(=O)[C@H](Cc2ccccc2)NC1=O` [listing 2 of 2 here], for which the ED was 4.6 nmol/kg in experiment [5] and 45 nmol/kg in experiment [7]. Further, the Ratio in experiment [6] is reported as 10.
For the compound `CC[C@@H](C)[C@H]1NC(=O)CC2(CCCCC2)SSC[C@@H](C(=O)N2CCC[C@H]2C(=O)N[C@@H](CCCN=C(N)N)C(=O)NCC(N)=O)NC(=O)[C@H](CC(N)=O)NC(=O)[C@H](CCCCN)NC(=O)[C@H](Cc2ccccc2)NC1=O` [listing 1 of 2 here], the Kb was 174 nM in experiment [2], 251 nM in experiment [3] and 79.4 nM in experiment [4].
With `CC[C@@H](C)[C@H]1NC(=O)CC2(CCCCC2)SSC[C@@H](C(=O)N2CCC[C@H]2C(=O)N[C@@H](CCCN=C(N)N)C(=O)NCC(N)=O)NC(=O)[C@H](CC(N)=O)NC(=O)[C@H](CCCCN)NC(=O)[C@H](Cc2ccccc2)NC1=O` [listing 2 of 2 here], the ED in experiment [5] worked out at 11.9 nmol/kg.
With `CC[C@@H](C)[C@H]1NC(=O)CC2(CCCCC2)SSC[C@@H](C(=O)N2CCC[C@H]2C(=O)N[C@@H](CCCN=C(N)N)C(=O)NCC(N)=O)NC(=O)[C@H](CC(N)=O)NC(=O)[C@H]([C@@H](C)CC)NC(=O)[C@H](Cc2ccccc2)NC1=O`, the ED in experiment [5] amounted to 0.67 nmol/kg; in experiment [7], 26 nmol/kg; in experiment [8], 9.4 nmol/kg. In addition, the Ratio in experiment [6] worked out at 39.
`CC[C@@H](C)[C@H]1NC(=O)CC2(CCCCC2)SSC[C@@H](C(=O)N2CCC[C@H]2C(=O)N[C@@H](CCCN=C(N)N)C(=O)NCC(N)=O)NC(=O)[C@H](CC(N)=O)NC(=O)[C@H](CC(C)C)NC(=O)[C@H](Cc2ccccc2)NC1=O` [listing 1 of 2 here]: the in vivo pA2 effective dose (as concentration) in experiment [1] is 178 nM. Also, the Kb in experiment [2] was 158 nM; in experiment [3], 26.9 nM; in experiment [4], 14.5 nM.
On to `CC[C@@H](C)[C@H]1NC(=O)CC2(CCCCC2)SSC[C@@H](C(=O)N2CCC[C@H]2C(=O)N[C@@H](CCCN=C(N)N)C(=O)NCC(N)=O)NC(=O)[C@H](CC(N)=O)NC(=O)[C@H](CC(C)C)NC(=O)[C@H](Cc2ccccc2)NC1=O` [listing 2 of 2 here], for which the ED in experiment [5] is given as 11 nmol/kg; in experiment [7], 12.4 nmol/kg. The Ratio in experiment [6] was determined as 1.1.
In experiment [1], `NCCC[C@@H]1NC(=O)[C@H](Cc2ccccc2)NC(=O)[C@@H](Cc2ccccc2)NC(=O)CC2(CCCCC2)SSC[C@@H](C(=O)N2CCC[C@H]2C(=O)N[C@@H](CCCN=C(N)N)C(=O)NCC(N)=O)NC(=O)[C@H](CC(N)=O)NC1=O` ([dF]F[Orn]NCPRG-NH2; linker N-5 via X1) [listing 1 of 2 here] showed an in vivo pA2 effective dose (as concentration) of 26.9 nM. Besides, the Kb is 316 nM in experiment [2], 20 nM in experiment [3] and 18.6 nM in experiment [4].
`NCCC[C@@H]1NC(=O)[C@H](Cc2ccccc2)NC(=O)[C@@H](Cc2ccccc2)NC(=O)CC2(CCCCC2)SSC[C@@H](C(=O)N2CCC[C@H]2C(=O)N[C@@H](CCCN=C(N)N)C(=O)NCC(N)=O)NC(=O)[C@H](CC(N)=O)NC1=O` ([dF]F[Orn]NCPRG-NH2; linker N-5 via X1) [listing 2 of 2 here]: the ED in experiment [5] is listed as 21.3 nmol/kg; in experiment [7] it was 1.9 nmol/kg. Also, in experiment [6], the Ratio turned out to be 0.09.

Values taken from ChEMBL document CHEMBL1122629, “Potent and selective antagonists of the antidiuretic responses to arginine-vasopressin based on modifications of [1-(beta-mercapto-beta,beta-pentamethylenepropionic acid),2-D-isoleucine,4- valine]arginine-vasopressin at position 4” (J Med Chem, 1984).
